Test results taken from ChEMBL document CHEMBL1128406, “Effects of tubercidin and its 5'-O-methyl ether on adenosine receptors and mediator release functions in mast cells” (1995).

Experiments:
CHO-K1-BH4 [1] = assay: Compound is tested for cytotoxicity in Chinese hamster ovary cells (CHO-K1-BH4) in the absence of S-9 microsome fraction at concentration 0.4 micro M; type: functional, Cricetulus griseus
Outline: (§1)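 CHO-K1-BH4 cells exposed to the test article for 5 h with no exogenous S-9 microsome fraction, then given an overnight recovery period without compound. Relative cytotoxicity was scored afterwards, following the contract lab's CYT/CHO protocol.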

CHO-K1-BH4 [2] = assay: Compound is tested for cytotoxicity in Chinese hamster ovary cells (CHO-K1-BH4) in the presence of S-9 microsome fraction at concentration 360 micro M; type: functional, Cricetulus griseus
Outline: (§2)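 CHO-K1-BH4 cells exposed to the test article for 5 h with an S-9 microsome fraction present, then given an overnight compound-free recovery period. Relative cytotoxicity was assessed after recovery.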

CHO-K1-BH4 [3] = assay: Compound is tested for cytotoxicity in Chinese hamster ovary cells (CHO-K1-BH4) in the absence of S-9 microsome fraction at concentration 3.7 micro M; type: functional, Cricetulus griseus; outline: as §1
CHO-K1-BH4 [4] = assay: Compound is tested for cytotoxicity in Chinese hamster ovary cells (CHO-K1-BH4) in the absence of S-9 microsome fraction at concentration 360 micro M; type: functional, Cricetulus griseus; outline: as §1
CHO-K1-BH4 [5] = assay: Compound is tested for cytotoxicity in Chinese hamster ovary cells (CHO-K1-BH4) in the absence of S-9 microsome fraction at concentration 37 micro M; type: functional, Cricetulus griseus; outline: as §1
CHO-K1-BH4 [6] = assay: Compound is tested for cytotoxicity in Chinese hamster ovary cells (CHO-K1-BH4) in the absence of S-9 microsome fraction at concentration 0 micro M; type: functional, Cricetulus griseus; outline: as §1
CHO-K1-BH4 [7] = assay: Compound is tested for cytotoxicity in Chinese hamster ovary cells (CHO-K1-BH4) in the presence of S-9 microsome fraction at concentration 3.7 micro M; type: functional, Cricetulus griseus; outline: as §2
Mus musculus = species on record: Mus musculus; assay: Compound is evaluated for the ability to inhibit the passive cutaneous anaphylaxis (PCA) reaction in mouse in presence of Ag; type: functional
CHO-K1-BH4 [8] = assay: Compound is tested for cytotoxicity in Chinese hamster ovary cells (CHO-K1-BH4) in the presence of S-9 microsome fraction at concentration 37 micro M; type: functional, Cricetulus griseus; outline: as §2
CHO-K1-BH4 [9] = assay: Compound is tested for cytotoxicity in Chinese hamster ovary cells (CHO-K1-BH4) in the presence of S-9 microsome fraction at concentration 114 micro M; type: functional, Cricetulus griseus; outline: as §2
CHO-K1-BH4 [10] = assay: Compound is tested for cytotoxicity in Chinese hamster ovary cells (CHO-K1-BH4) in the presence of S-9 microsome fraction at concentration 1136 micro M; type: functional, Cricetulus griseus; outline: as §2
CHO-K1-BH4 [11] = assay: Compound is tested for cytotoxicity in Chinese hamster ovary cells (CHO-K1-BH4) in the presence of S-9 microsome fraction at concentration 11 micro M; type: functional, Cricetulus griseus; outline: as §2
CHO-K1-BH4 [12] = assay: Compound is tested for cytotoxicity in Chinese hamster ovary cells (CHO-K1-BH4) in the presence of S-9 microsome fraction at concentration 0.17 micro M; type: functional, Cricetulus griseus; outline: as §2
CHO-K1-BH4 [13] = assay: Compound is tested for cytotoxicity in Chinese hamster ovary cells (CHO-K1-BH4) in the absence of S-9 microsome fraction at concentration 1136 micro M; type: functional, Cricetulus griseus; outline: as §1
CHO-K1-BH4 [14] = assay: Compound is tested for cytotoxicity in Chinese hamster ovary cells (CHO-K1-BH4) in the absence of S-9 microsome fraction at concentration 1.1 micro M; type: functional, Cricetulus griseus; outline: as §1
CHO-K1-BH4 [15] = assay: Compound is tested for cytotoxicity in Chinese hamster ovary cells (CHO-K1-BH4) in the presence of S-9 microsome fraction at concentration 1.1 micro M; type: functional, Cricetulus griseus; outline: as §2
CHO-K1-BH4 [16] = assay: Compound is tested for cytotoxicity in Chinese hamster ovary cells (CHO-K1-BH4) in the absence of S-9 microsome fraction at concentration 11 micro M; type: functional, Cricetulus griseus; outline: as §1
CHO-K1-BH4 [17] = assay: Compound is tested for cytotoxicity in Chinese hamster ovary cells (CHO-K1-BH4) in the absence of S-9 microsome fraction at concentration 0.17 micro M; type: functional, Cricetulus griseus; outline: as §1
CHO-K1-BH4 [18] = assay: Compound is tested for cytotoxicity in Chinese hamster ovary cells (CHO-K1-BH4) in the absence of S-9 microsome fraction at concentration 1.1*10e-4 micro M; type: functional, Cricetulus griseus
Outline: (§3)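 CHO-K1-BH4 cells exposed to test article for 5 h, with or without exogenous S-9 microsome fraction, then recovered overnight without compound before relative cytotoxicity was scored.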

CHO-K1-BH4 [19] = assay: Compound is tested for cytotoxicity in Chinese hamster ovary cells (CHO-K1-BH4) in the presence of S-9 microsome fraction at concentration 11.4*10e-4 micro M; type: functional, Cricetulus griseus; outline: as §3
CHO-K1-BH4 [20] = assay: Compound is tested for cytotoxicity in Chinese hamster ovary cells (CHO-K1-BH4) in the absence of S-9 microsome fraction at concentration 114*10e-4 micro M; type: functional, Cricetulus griseus; outline: as §3
CHO-K1-BH4 [21] = assay: Compound is tested for cytotoxicity in Chinese hamster ovary cells (CHO-K1-BH4) in the absence of S-9 microsome fraction at concentration 0.1*10e-4 micro M; type: functional, Cricetulus griseus; outline: as §3
CHO-K1-BH4 [22] = assay: Compound is tested for cytotoxicity in Chinese hamster ovary cells (CHO-K1-BH4) in the presence of S-9 microsome fraction at concentration 114*10e-4 micro M; type: functional, Cricetulus griseus; outline: as §3
CHO-K1-BH4 [23] = assay: Compound is tested for cytotoxicity in Chinese hamster ovary cells (CHO-K1-BH4) in the presence of S-9 microsome fraction at concentration 0.1*10e-4 micro M; type: functional, Cricetulus griseus; outline: as §3
CHO-K1-BH4 [24] = assay: Compound is tested for cytotoxicity in Chinese hamster ovary cells (CHO-K1-BH4) in the absence of S-9 microsome fraction at concentration 9 micro M; type: functional, Cricetulus griseus; outline: as §3
CHO-K1-BH4 [25] = assay: Compound is tested for cytotoxicity in Chinese hamster ovary cells (CHO-K1-BH4) in the presence of S-9 microsome fraction at concentration 1.1*10e-4 micro M; type: functional, Cricetulus griseus; outline: as §3
CHO-K1-BH4 [26] = assay: Compound is tested for cytotoxicity in Chinese hamster ovary cells (CHO-K1-BH4) in the absence of S-9 microsome fraction at concentration 11.4*10e-4 micro M; type: functional, Cricetulus griseus; outline: as §3

COC[C@H]1OC(n2ccc3c(N)ncnc32)[C@H](O)[C@@H]1O (stereo partly drawn)
Inhibition (CHO-K1-BH4 [1]): 0%
Inhibition (CHO-K1-BH4 [2]): 99%
Inhibition (CHO-K1-BH4 [3]): 12%
Inhibition (CHO-K1-BH4 [4]): 37%
Inhibition (CHO-K1-BH4 [5]): 30%
Inhibition (CHO-K1-BH4 [6]): 0%
Inhibition (CHO-K1-BH4 [7]): 2%
grade (Mus musculus): 1.75
Inhibition (CHO-K1-BH4 [8]): 36%

Nc1ncnc2c1ncn2[C@@H]1O[C@H](CO)[C@@H](O)[C@H]1O [ADENOSINE]
Inhibition (CHO-K1-BH4 [9]): 0%
Inhibition (CHO-K1-BH4 [10]): 7%
Inhibition (CHO-K1-BH4 [11]): 0%
Inhibition (CHO-K1-BH4 [12]): 0.04%
Inhibition (CHO-K1-BH4 [13]): 43%
Inhibition (CHO-K1-BH4 [14]): 22%
Inhibition (CHO-K1-BH4 [15]): 8%
Inhibition (CHO-K1-BH4 [16]): 19%
Inhibition (CHO-K1-BH4 [17]): 0%

Nc1ncnc2c1ccn2[C@@H]1O[C@H](CO)[C@@H](O)[C@H]1O [TUBERCIDIN]
Inhibition (CHO-K1-BH4 [18]): 16%
Inhibition (CHO-K1-BH4 [19]): 80%
Inhibition (CHO-K1-BH4 [20]): 100%
Inhibition (CHO-K1-BH4 [21]): 10%
Inhibition (CHO-K1-BH4 [22]): 100%
Inhibition (CHO-K1-BH4 [23]): 4%
Inhibition (CHO-K1-BH4 [24]): 11%
grade (Mus musculus): 1.17
Inhibition (CHO-K1-BH4 [25]): 9%
Inhibition (CHO-K1-BH4 [26]): 92%
